From ChEMBL document CHEMBL1122744, “2-Chloroethyl (methylsulfonyl)methanesulfonate and related (methylsulfonyl)methanesulfonates. Antineoplastic activity in vivo” (J Med Chem, 1984)

Columns and labels:
Mus musculus [1] = assay: Mortality by day 5 expressed as number of mice died to the total treated at dose 22 mg/kg in exp6; 0/6; format: ADME, organism-based; design: dose 22 mg/kg; settings: in vivo
Mus musculus [2] = assay: Mortality by day 5 expressed as number of mice died to the total treated at dose 75 mg/kg in exp2; 0/5; format: ADME, organism-based; design: dose 75 mg/kg; settings: in vivo
[3] = Ratio of number of 30-day survivors to the total treated mice at dose 33 mg/kg in exp4; 1/6; format: functional
Mus musculus [4] = assay: Mortality by day 5 expressed as number of mice died to the total treated at dose 50 mg/kg in exp5; 0/6; format: ADME, organism-based; design: dose 50 mg/kg; settings: in vivo
Mus musculus [5] = assay: Median survival time of the untreated control groups, in which there are no 30-day survivors at dose 50 mg/kg in exp4; format: functional
[6] = Ratio of median survival times for non-survivors at dose 50 mg/kg in exp6; format: functional
Mus musculus [7] = assay: Change in weight by day 5, obtained by subtracting treated groups of animals minus control groups of animals at dose 50 mg/kg in exp2.; format: functional
In short: (§1)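 Mice were inoculated ip with 10^6 P388 leukemia cells on day 0 and weighed 19–22 g that day. Compound was given ip once daily on days 1–5, within about 5 min of preparing the solution or suspension, to groups of six (occasionally five). Thirty inoculated untreated mice served as controls. The value is the average weight change of treated mice minus that of controls on day 5.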

Mus musculus [8] = assay: Change in weight by day 5, obtained by subtracting treated groups of animals minus control groups of animals at dose 33 mg/kg in exp5; format: functional; in short: as §1
Mus musculus [9] = assay: Mortality by day 5 expressed as number of mice died to the total treated at dose 50 mg/kg in exp4; 0/6; format: ADME, organism-based; design: dose 50 mg/kg; settings: in vivo
Mus musculus [10] = assay: Median survival time of the treated control groups, in which there are no 30-day survivors at dose 33 mg/kg in exp6; format: functional
Mus musculus [11] = assay: Change in weight by day 5, obtained by subtracting treated groups of animals minus control groups of animals at dose 22 mg/kg in exp4.
Mus musculus [12] = assay: Median survival time of the treated control groups, in which there are no 30-day survivors at dose 15 mg/kg in exp3; format: functional
Mus musculus [13] = assay: Mortality by day 5 expressed as number of mice died to the total treated at dose 22 mg/kg in exp5; 0/6; format: ADME, organism-based; design: dose 22 mg/kg; settings: in vivo
Mus musculus [14] = assay: Mortality by day 5 expressed as number of mice died to the total treated at dose 33 mg/kg in exp5; 0/6; format: ADME, organism-based; design: dose 33 mg/kg; settings: in vivo
[15] = Ratio of number of 60-day survivors to the total treated mice at dose 50 mg/kg in exp5; 1/6; format: functional
Mus musculus [16] = assay: Median survival time of the untreated control groups, in which there are no 30-day survivors at dose 33 mg/kg in exp2; format: functional
[17] = Ratio of median survival times for non-survivors at dose 75 mg/kg in exp2; format: functional
Mus musculus [18] = assay: Median survival time of the treated control groups, in which there are no 30-day survivors at dose 100 mg/kg in exp8; format: functional
[19] = Ratio of median survival times for non-survivors at dose 33 mg/kg in exp3; format: functional
Mus musculus [20] = assay: Change in weight by day 5, obtained by subtracting treated groups of animals minus control groups of animals at dose 50 mg/kg in exp1.; format: functional; in short: as §1
Mus musculus [21] = assay: Median survival time of the untreated control groups, in which there are no 30-day survivors at dose 75 mg/kg in exp2; format: functional
Mus musculus [22] = assay: Mortality by day 5 expressed as number of mice died to the total treated at dose 33 mg/kg in exp7; 0/6; format: ADME, organism-based; design: dose 33 mg/kg; settings: in vivo
[23] = Ratio of number of 30-day survivors to the total treated mice at dose 50 mg/kg in exp5; 3/6; format: functional
Mus musculus [24] = assay: Change in weight by day 5, obtained by subtracting treated groups of animals minus control groups of animals at dose 15 mg/kg in exp3.; format: functional; in short: as §1
Mus musculus [25] = assay: Change in weight by day 5, obtained by subtracting treated groups of animals minus control groups of animals at dose 33 mg/kg in exp3.; format: functional; in short: as §1
Mus musculus [26] = assay: Change in weight by day 5, obtained by subtracting treated groups of animals minus control groups of animals at dose 50 mg/kg in exp8; format: functional; in short: as §1
Mus musculus [27] = assay: Median survival time of the treated control groups, in which there are no 30-day survivors at dose 22 mg/kg in exp7; format: functional
Mus musculus [28] = assay: Change in weight by day 5, obtained by subtracting treated groups of animals minus control groups of animals at dose 50 mg/kg in exp5; format: functional; in short: as §1
[29] = Ratio of median survival times for non-survivors at dose 50 mg/kg in exp1; format: functional; design: unit: %
In short: (§2)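 Mice were inoculated ip with 10^6 P388 leukemia cells on day 0. Groups of six (occasionally five) were dosed ip qd on days 1–5 with fresh suspensions; 30 mice served as untreated controls. Deaths were recorded daily up to day 60. T/C% compares the median survival of treated non-survivors (<60 days) with the control median. Medians used grouped data when there were no 30-day survivors, otherwise ungrouped data. t = toxic.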

Mus musculus [30] = assay: Median survival time of the treated control groups, in which there are no 30-day survivors at dose 22 mg/kg in exp3; format: functional
[31] = Ratio of median survival times for non-survivors at dose 22 mg/kg in exp4
[32] = Ratio of median survival times for non-survivors at dose 50 mg/kg in exp2; format: functional; in short: as §2
[33] = Ratio of median survival times for non-survivors at dose 100 mg/kg in exp2; format: functional; in short: as §2
Mus musculus [34] = assay: Mortality by day 5 expressed as number of mice died to the total treated at dose 50 mg/kg in exp7; 0/6; format: ADME, organism-based; design: dose 50 mg/kg; settings: in vivo
Mus musculus [35] = assay: Change in weight by day 5, obtained by subtracting treated groups of animals minus control groups of animals at dose 22 mg/kg in exp7; format: functional; in short: as §1
[36] = Ratio of median survival times for non-survivors at dose 200 mg/kg in exp1; t= toxic; format: ADME, organism-based; design: dose 200 mg/kg; settings: in vivo; in short: as §2
[37] = Ratio of median survival times for non-survivors at dose 22 mg/kg in exp6; format: functional
Mus musculus [38] = assay: Mortality by day 5 expressed as number of mice died to the total treated at dose 100 mg/kg in exp1; 1/6; format: ADME, organism-based; design: dose 100 mg/kg; settings: in vivo
Mus musculus [39] = assay: Mortality by day 5 expressed as number of mice died to the total treated at dose 15 mg/kg in exp3; 0/5; format: ADME, organism-based; design: dose 15 mg/kg; settings: in vivo
Mus musculus [40] = assay: Median survival time of the treated control groups, in which there are no 30-day survivors at dose 50 mg/kg in exp5; format: functional
Mus musculus [41] = assay: Median survival time of the treated control groups, in which there are no 30-day survivors at dose 22 mg/kg in exp5; format: functional
Mus musculus [42] = assay: Median survival time of the treated control groups, in which there are no 30-day survivors at dose 75 mg/kg in exp2; format: functional
Mus musculus [43] = assay: Median survival time of the untreated control groups, in which there are no 30-day survivors at dose 33 mg/kg in exp5; format: functional
[44] = Ratio of number of 30-day survivors to the total treated mice at dose 50 mg/kg in exp6; 3/6; format: functional

CS(=O)(=O)CS(=O)(=O)OCCCl
Mortality (Mus musculus [1]): 0 | Mortality (Mus musculus [2]): 0 | Ratio [3]: 1 | Mortality (Mus musculus [4]): 0 | Median survival time (Mus musculus [5]): 10.5 | Ratio [6]: 335 | Change in weight (Mus musculus [7]): -3.4 | Change in weight (Mus musculus [8]): -1.5 | Mortality (Mus musculus [9]): 0 | Median survival time (Mus musculus [10]): 23.3 | Change in weight (Mus musculus [11]): -1.2 | Median survival time (Mus musculus [12]): 16 | Mortality (Mus musculus [13]): 0 | Mortality (Mus musculus [14]): 0 | Ratio [15]: 1 | Median survival time (Mus musculus [16]): 11.2 | Ratio [17]: 156 | Median survival time (Mus musculus [18]): 6 | Ratio [19]: 198 | T-C (Mus musculus [20]): -3.4 g | Median survival time (Mus musculus [21]): 11.2 | Mortality (Mus musculus [22]): 0 | Ratio [23]: 3 | Change in weight (Mus musculus [24]): -0.9 | Change in weight (Mus musculus [25]): -2.8 | Change in weight (Mus musculus [26]): -1.6 | Median survival time (Mus musculus [27]): 18 | Change in weight (Mus musculus [28]): -2.2 | Ratio [29]: 281 | Median survival time (Mus musculus [30]): 18.5 | Ratio [31]: 180 | Ratio [32]: 241 | Ratio [33]: 200 | Mortality (Mus musculus [34]): 0 | Change in weight (Mus musculus [35]): -2.2 | Ratio [36]: Toxic | Ratio [37]: 160 | Mortality (Mus musculus [38]): 1 | Mortality (Mus musculus [39]): 0 | Median survival time (Mus musculus [40]): 27 | Median survival time (Mus musculus [41]): 19.4 | Median survival time (Mus musculus [42]): 17.5 | Median survival time (Mus musculus [43]): 12 | Ratio [44]: 3
